Screening results (PubChem)
PTPN22 inh 2: inhibitors of human LYP (PTPN22) phosphatase; recombinant LYP catalytic domain, DiFMUP fluorescence; inhibition, % at 2 µM; hit rate 0.21% among 96,000;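 active = inhibition at 2 µM at or above a set limit, the screen mean plus 3 SD, cut at about 24% in these data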;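 note: 0% = DMSO with enzyme and 100% = enzyme fully blocked by orthovanadate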
PTPN22 act: increases human PTPN22 phosphatase activity; Q9Y2R2; recombinant LYP, DiFMUP fluorescence; 0 = plate median, 100 = signal doubled; activation, % at 2 µM; hit rate 0.11% among 96,000;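 active = activation at 2 µM above a set limit, the mean plus 5 SD, cut at about 37% in these data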
HIV Rev-RRE inh: inhibitors of HIV-1 Rev-RRE RNA interaction; Rev peptide-RRE RNA binding, FRET; hit rate 0.79% among 97,000; inhibition, % at 8 µM; P05866;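 active = inhibition above the screen-wide mean plus 3 SD, cut at about 35% in these data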;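 note: 0% = median DMSO wells and 100% = median Neomycin B control wells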
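Assay system: Labelled RRE RNA duplex and labelled Rev peptide | Times: 5 min preincubation and 15 min binding, 25 °C | Detection: FRET, ex 480 nm, em 540 and 671 nm | Evaluation: % inhibition of FRET ratio versus controls | Benchmarks: DMSO wells as 0% and neomycin B wells as 100% inhibition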
EphB4 antag: EphB4-ephrin-B2 interaction antagonism | P54760 | EphB4 LBD / TNYL-RAW-Alexa532 peptide, fluorescence polarization | inhibition, % at 7 µM | hit rate 0.15% among 97,000;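 active = inhibition above the screen-wide mean inhibition plus 3 SD, cut at about 15% in these data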;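 note: 0% = DMSO wells and 100% = excess unlabeled TNYL-RAW peptide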
Target sequence (P54760 whole entry, looked up, the tested form may be a part): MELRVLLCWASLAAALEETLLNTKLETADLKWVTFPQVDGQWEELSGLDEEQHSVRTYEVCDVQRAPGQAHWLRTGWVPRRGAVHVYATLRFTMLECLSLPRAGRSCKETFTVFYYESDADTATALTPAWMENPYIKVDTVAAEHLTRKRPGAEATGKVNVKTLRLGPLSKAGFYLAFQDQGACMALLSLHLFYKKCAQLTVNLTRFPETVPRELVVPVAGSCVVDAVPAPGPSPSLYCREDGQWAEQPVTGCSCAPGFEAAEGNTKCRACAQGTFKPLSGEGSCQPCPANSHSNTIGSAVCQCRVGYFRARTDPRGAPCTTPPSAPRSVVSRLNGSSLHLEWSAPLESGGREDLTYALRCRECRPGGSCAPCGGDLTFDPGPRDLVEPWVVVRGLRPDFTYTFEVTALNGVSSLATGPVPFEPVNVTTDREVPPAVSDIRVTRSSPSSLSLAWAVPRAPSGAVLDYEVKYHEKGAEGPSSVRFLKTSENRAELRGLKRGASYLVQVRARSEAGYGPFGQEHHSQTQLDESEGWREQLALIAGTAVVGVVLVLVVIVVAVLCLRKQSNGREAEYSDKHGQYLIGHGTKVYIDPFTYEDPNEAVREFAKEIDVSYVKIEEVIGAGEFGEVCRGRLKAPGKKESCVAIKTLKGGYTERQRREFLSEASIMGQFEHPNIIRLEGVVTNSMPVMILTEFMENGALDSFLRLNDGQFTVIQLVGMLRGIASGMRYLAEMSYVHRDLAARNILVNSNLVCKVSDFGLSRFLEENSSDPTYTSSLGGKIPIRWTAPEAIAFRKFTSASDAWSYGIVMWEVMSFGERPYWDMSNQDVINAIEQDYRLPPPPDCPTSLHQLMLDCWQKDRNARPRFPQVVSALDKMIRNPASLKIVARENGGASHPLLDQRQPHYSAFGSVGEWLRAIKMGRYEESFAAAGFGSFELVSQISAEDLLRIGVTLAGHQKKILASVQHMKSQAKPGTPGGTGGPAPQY
Starred values were filed as active, the others as inactive; [ ] = another dose, or the depositor's remark. Most compounds without a hit are left out; they make up all but 1.3% or so of the library.

SMILES	PTPN22 inh 2	PTPN22 act	HIV Rev-RRE inh	EphB4 antag
O=C(CCN1C(=O)c2ccccc2C1=O)Oc1ccc2ccccc2c1	75.0*	-74.4	-0.3	-3.0
COCCn1nnnc1CN(Cc1cc2cc(OC)c(OC)cc2[nH]c1=O)C1CCCC1	-20.8	20.4	28.9	-10.8
CCN1C(=O)C2C(c3cccc(F)c3)NC(C)(C(=O)OC)C2C1=O (centres undefined)	8.8	-8.3	2.7	5.6
CCOC(=O)c1cc(CC)sc1NC(=O)c1cc(OC)c(OC)c(OC)c1	-19.1	16.0	-1.0	-3.8
Cc1cc(N2CCN(c3ccccn3)CC2)n2cc(-c3ccccc3)nc2n1	0.6	-3.0	4.2	15.8*
CCN1CC=C2C(C#N)=C(N)C(C#N)(C#N)C(c3cc(Cl)ccc3Cl)C2C1 (centres undefined)	-1.2	-0.3	65.7*	0.4
CN(C)c1ccc(/C=C2\SC(=S)N(Nc3ncc(C(F)(F)F)cc3Cl)C2=O)cc1	-4.3	0.8	138.0*[fluorescence artefact?]	-4.1
O=C1CCN2C=Nc3cccc4ccc1c2c34	1.1	-1.7	129.7*[fluorescence artefact?]	-3.6
O=C1C2C(c3ccccc3)C=CC(c3ccccc3)C2C(=O)N1C1CCCCC1 (centres undefined)	6.6	-5.7	7.8	-10.8
Cc1cc(=O)oc(C)c1C(=O)Nc1ccc2nsnc2c1	4.3	-7.5	8.8	-1.6
Cc1ccc2nc3sc(C(=O)Nc4ccc(N5CCOCC5)cc4)c(N)c3cc2c1	2.4	-0.9	8.7	1.1
O=C1CC(N2CCN(c3ccccc3)CC2)C(=O)N1c1ccc2c(c1)OCCO2 (centres undefined)	0.1	-4.2	2.9	5.9
O=C(C1=C(O)C(=O)N(c2ncccn2)C1c1cccc(Cl)c1)c1ccco1 (centres undefined)	1.5	0.9	36.2*	5.6
CNc1ccc(Br)cc(C(=O)/C=C/c2ccc3c(c2)OCO3)c1=O	5.4	-7.3	48.0*	9.3
CN1CCCc2cc3c(C(F)(F)F)cc(=O)oc3nc21	0.7	-1.7	70.9*	0.5
Oc1ccccc1NCC(O)Cn1ccc2ccccc21 (centres undefined)	-3.8	3.7	62.8*	-1.8
CC1=NOC(=O)/C1=C/c1ccc(N(C)C)cc1	2.1	1.3	86.2*	-2.0
CCn1nnc(NC(=O)c2cccc(-c3cc4ccccc4oc3=O)c2)n1	1.5	-4.5	10.2	0.8
CCNc1nnc(-c2ccc(C)cc2)o1	0.8	-3.2	7.2	-1.6
O=C(Nc1ccccn1)C(=O)N1CCCCC1	3.4	-4.7	6.8	5.6
O=C1CCCc2c1[nH]c1ccccc21	-3.9	2.8	11.6	16.5*
N#Cc1sc2nc(-c3ccccc3)cc(-c3ccco3)c2c1N	-6.0	7.3	37.0*	1.1
O=C(C1=C(O)C(=O)N(c2ncccn2)C1c1ccc(Cl)c(Cl)c1)c1ccco1 (centres undefined)	-6.6	4.1	51.3*	-5.1
c1ccc(CN2CCN(C3=Nc4cccc5cccc3c45)CC2)cc1	-14.8	12.9	31.7	1.3
CN(C)c1ccc(/C=C/c2cc[n+](C)cc2)cc1	-5.8	1.8	49.0*[fluorescence artefact?]	-4.0
SMILES	PTPN22 inh 2	PTPN22 act	HIV Rev-RRE inh	EphB4 antag
CCOC(=O)C1=C(SCC(=O)Nc2ccccc2)NC(=O)C(C#N)C12CCCCC2 (centres undefined)	-6.0	5.0	10.3	1.1
OCCCc1nc2n(n1)C(c1ccccc1Cl)C=C(c1cccs1)N2 (centres undefined)	9.8	-6.3	92.4*[fluorescence artefact?]	-5.0
CCOC(=O)N1CCN(c2c(NCCCN3CCCCCC3)c(=O)c2=O)CC1	0.5	-3.7	6.6	2.9
Cn1cnnc1SCC(=O)Nc1ccc2nc(SCc3cccc4ccccc34)sc2c1	3.1	-3.2	1.4	16.9*
CCc1nnc(NC(=O)c2sc3nc4cc(C)ccc4cc3c2N)s1	5.5	-2.3	87.9*[fluorescence artefact?]	-0.3
Cn1cccc1/C=N/n1cnnc1	2.1	-5.4	6.2	-1.7
Clc1ccc(C2=C3CCCCn4c(-c5ccccc5)c[n+](c43)C2)cc1	26.4*	-23.6	11.1	4.5
CC(=O)c1c(C)[nH]c(C(=O)OCC(=O)N(C)C)c1C	5.3	-2.9	7.7	7.4
COc1cc(N2CCCC2)c(OC)cc1/C=C(/C#N)c1ccc(F)cc1	-6.5	6.1	94.6*[fluorescence artefact?]	-1.4
Cc1ccc(Nc2cnn(C34CC5CC(CC(CC(=O)O)(C5)C3)C4)c(=O)c2Cl)cc1	-0.1	3.5	11.2	51.6*
Cc1cccc(N(CC(=O)N/N=C/c2ccc(OCC(=O)NCc3ccco3)cc2)S(C)(=O)=O)c1C	11.4	-10.8	6.3	-7.3
